{"source": "PubChem BioAssay AID624204", "about": "(Sanford-Burnham Center for Chemical Genomics, 2012)", "note": "Out of some 360,000 compounds screened, about 770 (0.21%) were called active. The sample holds actives, similar compounds and a random draw of the others, so the mix is not that of the screen. Values without a mark were called inactive.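 The calls were made as follows: active = inhibition at least 30% at 10 µM, raw YFP signal under a set limit, fluorescence ratio 0.5 to 1.5; inactive = the rest.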", "data": [{"target": "Sentrin-specific protease 1 (Homo sapiens) (UniProt Q9P0U3)", "sequence (Q9P0U3 419-644 limits assumed)": "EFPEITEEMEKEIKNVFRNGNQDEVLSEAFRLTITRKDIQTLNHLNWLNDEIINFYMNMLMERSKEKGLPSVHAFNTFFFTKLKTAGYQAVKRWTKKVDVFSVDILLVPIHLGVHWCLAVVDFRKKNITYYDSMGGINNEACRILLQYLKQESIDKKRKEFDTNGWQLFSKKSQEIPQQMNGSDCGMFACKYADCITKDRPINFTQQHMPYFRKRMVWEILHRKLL", "assay": "blockers of SENP1 SUMO protease activity – biochemical, FRET, uHTS, primary screen (AID 624204);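 also: 0% = enzyme with DMSO and 100% = no enzyme wells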", "conditions": "recombinant SENP1 catalytic domain, CyPet-SUMO1-YPet FRET cleavage; at 10 µM; stronger effect = higher value", "method_in_brief": "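Material: hSENP1 catalytic domain, recombinant; medium: Tris pH 8 with BME, BSA, NP40 and catalase; compound: single concentration of 10 µM compound, 0.5% DMSO final; technique: FRET read of cyan and yellow fluorescence; timing: 50 min enzyme reaction, room temperature, light-protected; reagent: SFCypet-SUMO1-SFYpet substrate at 25 nM; control set: no-enzyme low, enzyme-DMSO high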", "values": [{"smiles": "COC(=O)CNC(=O)C(CCSC)NC(C)=O", "note": "(configuration not stated)", "inhibition": "2.78%"}, {"smiles": "Cc1c(CN2CCC(n3nccc3NC(=O)CCc3ccccc3)CC2)cnn1C", "inhibition": "2.13%"}, {"smiles": "Cc1ccc(Nc2ccccc2N)cc1", "inhibition": "54.5% (active)"}, {"smiles": "Cc1cccc(NC(=O)c2ccc3c(=O)n(CC4CCCO4)c(=S)[nH]c3c2)c1", "note": "(configuration not stated)", "inhibition": "-0.024%"}, {"smiles": "CC(=O)c1cccc(-c2cnc3c(NC=O)cc(-c4ccc(N5CCN(C)CC5)cc4)cn23)c1", "inhibition": "28%"}, {"smiles": "CC(C)c1ccc(S(=O)(=O)N2CCC3(CC2)OCCO3)cc1", "inhibition": "-0.675%"}, {"smiles": "COc1ccc(C(=O)C[n+]2ccc(N)c(C)c2C)cc1", "inhibition": "1.97%"}, {"smiles": "CNC(=S)N/N=C/c1ccc(N2CCOCC2)s1", "inhibition": "-70.3%"}, {"smiles": "CO[C@H]1[C@@H]2C=CO[C@@H](O[C@H]3O[C@@H](CO)[C@H](O)[C@@H](O)[C@@H]3O)[C@@H]2[C@@]2(CO)O[C@@H]12", "inhibition": "-2%"}, {"smiles": "CCn1nnnc1SCC(=O)c1ccc(C)cc1C", "inhibition": "1.48%"}, {"smiles": "Cc1ncc(CO)c(/C=N/NC(=O)c2cccc(S(=O)(=O)N3CCCC3)c2)c1O", "inhibition": "-24.8%"}, {"smiles": "CC(=O)NCC(=O)N1CCC(n2nccc2NC(=O)CCCc2ccccc2)CC1", "inhibition": "0.687%"}, {"smiles": "Cc1oc2c(F)c(F)c(F)c(F)c2c1S(=O)(=O)Nc1cccc(C(F)(F)F)c1", "inhibition": "0.0743%"}, {"smiles": "Cc1ccc2c(c1)N(C(=O)CCC(=O)N1CCc3ccccc3C1)CCO2", "inhibition": "1.45%"}, {"smiles": "CCOc1ccc(OCC(=O)OC(C)C(=O)NC2CCCCC2C)cc1", "note": "(configuration not stated)", "inhibition": "0.477%"}, {"smiles": "Cc1cc2c(cc1C)NC1(C[C@H]3CCC(=O)N4CC[C@@H](C1)[C@@H]34)C(=NC(C)(C)CC(C)(C)C)N2", "note": "(some centres not stated)", "inhibition": "2.4%"}, {"smiles": "Cc1ccc(-c2c(N)nc3ncccn23)cc1", "inhibition": "-17.5%"}, {"smiles": "Cn1c(-c2sccc2OCc2cccc(C(F)(F)F)c2)n[nH]c1=S", "inhibition": "2.98%"}, {"smiles": "NC(=O)C1(Nc2ccc([N+](=O)[O-])cc2)CCCC1", "inhibition": "-1.76%"}, {"smiles": "CCCC(=O)N1CCC(CCC(=O)NC2CC2)CC1", "inhibition": "2.3%"}, {"smiles": "c1coc(-c2nc3nc4ccccc4n3nc2-c2ccco2)c1", "inhibition": "86.8% (active)"}, {"smiles": "CCCNC(=O)c1cc(C2CCCCN2S(=O)(=O)c2ccc(C#N)cc2)on1", "note": "(configuration not stated)", "inhibition": "2.5%"}, {"smiles": "COCC1CCN(C(=O)C2CCC(=O)N(Cc3cccc(C(F)(F)F)c3)C2)CC1", "note": "(configuration not stated)", "inhibition": "2.83%"}, {"smiles": "COc1ccc(-n2nc(C(=O)NCC(=O)N3CCCCCC3)c3ccccc3c2=O)cc1Cl", "inhibition": "-0.802%"}, {"smiles": "CCN(CC)S(=O)(=O)c1cc([N+](=O)[O-])ccc1N=Nc1c(O)n(C)c2ccccc12", "inhibition": "38.9% (active)"}, {"smiles": "O=C(c1ccc(-n2cnnn2)cc1)N1CCN(C(c2ccccc2)c2ccccc2)CC1", "inhibition": "0.954%"}, {"smiles": "O=C(C[C@H]1C[C@H]2c3cc(NS(=O)(=O)c4ccc(F)cc4)ccc3O[C@H]2[C@H](CO)O1)NCc1cc(F)ccc1F", "inhibition": "-0.578%"}, {"smiles": "CC(C)=CCN1CCN(Cc2cc3ccccc3[nH]2)CC1CCO", "note": "(configuration not stated)", "inhibition": "-16.2%"}, {"smiles": "CCOc1ccc(-c2c(C)n([O-])c3c([n+]2=O)CCCC3)cc1", "inhibition": "0.993%"}, {"smiles": "O=C(CNC(=O)c1ccc(Cl)cc1Cl)NCC(=O)Nc1ccccc1N1CCOCC1", "inhibition": "4.8%"}, {"smiles": "O=S1(=O)CCN(C2CCCCCCCCCCC2)CC1", "inhibition": "1.39%"}, {"smiles": "Cc1ccc2c(c1)nnc1nnc(SCC(=O)O)n12", "inhibition": "73% (active)"}, {"smiles": "CCOC(=O)N(C)c1c(CC)nc2c(OCc3ccccc3C(=O)OC)cccn12", "inhibition": "0.268%"}, {"smiles": "COc1cccc(/C=N/NC(=O)c2[nH]nc3c2CCc2ccccc2-3)c1O", "inhibition": "48.9% (active)"}, {"smiles": "O=S(=O)(c1ccc(F)cc1)N1CCN(C(=S)NC2CCCC2)CC1", "inhibition": "2.06%"}, {"smiles": "CCCC1OC23CCCCC2C(C#N)(C#N)C1(C#N)C(=N)O3", "note": "(configuration not stated)", "inhibition": "-28.3%"}, {"smiles": "O=C(CN1CCOCC1)Nc1c(-c2ccccc2)c2cc(Br)ccc2[nH]c1=O", "inhibition": "-0.407%"}, {"smiles": "COc1ccc(CC2c3cc(OC)c(OC)cc3CC[N+]2(C)CCC(=O)OCCCCCOC(=O)CC[N+]2(C)CCc3cc(OC)c(OC)cc3C2Cc2ccc(OC)c(OC)c2)cc1OC", "note": "(configuration not stated)", "inhibition": "-1.31%"}, {"smiles": "NC1=NN(c2cccc(C(=O)O)c2)C(=O)C1", "inhibition": "4.58%"}, {"smiles": "CCCn1c(=O)c2ccccc2n2c(SCC(=O)/C(C#N)=C(\\C)N)nnc12", "inhibition": "-2.1%"}, {"smiles": "Cc1ccc(F)c(NC(=O)CCc2ccccc2)c1", "inhibition": "-0.0761%"}, {"smiles": "CCCCn1nnnc1NCc1cc(OC)c(OC)c(OC)c1", "inhibition": "1.02%"}, {"smiles": "N/C(=N\\OC(=O)c1ccc2c(c1)OCO2)c1ccc(Br)cc1", "inhibition": "2.72%"}, {"smiles": "CNCC[C@H](Oc1ccc(C(F)(F)F)cc1)c1ccccc1", "inhibition": "-0.124%"}, {"smiles": "CNS(=O)(=O)c1cccc(C(=O)OCCCC(=O)c2ccccc2)c1", "inhibition": "0.585%"}, {"smiles": "COc1ccc(N2CCC(N3CCN(C)C(CCO)C3)CC2)cc1", "note": "(configuration not stated)", "inhibition": "-1.06%"}, {"smiles": "Cc1nn2c(c1-c1ccccc1)N=C(c1ccco1)CC2c1ccccc1", "note": "(configuration not stated)", "inhibition": "38.7% (active)"}, {"smiles": "COC(CNC(=O)Cn1ncc2ccsc2c1=O)OC", "inhibition": "2.87%"}, {"smiles": "N#Cc1ccc(C(C(=O)NCc2ccccc2)n2c(=O)c(-c3ccco3)nc3ccccc32)cc1", "note": "(configuration not stated)", "inhibition": "-62.9%"}, {"smiles": "Nn1c(Cc2cccc3ccccc23)nnc1SCC(=O)N1CC(=O)Nc2ccccc21", "inhibition": "3.32%"}, {"smiles": "Cc1cccc(N(C(=O)Cc2cccs2)C(C(=O)NCc2ccco2)c2ccncc2)c1", "note": "(configuration not stated)", "inhibition": "-0.142%"}, {"smiles": "CCOC(=O)C1CCN(c2ncnc3c2c(-c2ccccc2)cn3-c2ccc(C)cc2)CC1", "inhibition": "47.1% (active)"}, {"smiles": "Cc1ccc(S(=O)(=O)n2cccc2CO)cc1", "inhibition": "-0.0494%"}, {"smiles": "CCOc1ncccc1C(=O)OCC(=O)Nc1cccc(S(=O)(=O)N2CCCCCC2)c1", "inhibition": "2.06%"}, {"smiles": "CCOC(=O)C1CCN(C(=O)CN2C(=O)c3cccnc3Oc3ccc(C)cc32)CC1", "inhibition": "0.924%"}, {"smiles": "CCc1ccc(C(=O)NN=C2CCCCCC2)s1", "inhibition": "1.74%"}, {"smiles": "CCc1nc2ccc(C(=O)Nc3cc(-c4ccccc4)ccc3OC)cn2c1N(CC)CC(=O)N(C)C", "inhibition": "-1.8%"}, {"smiles": "O=C(Nc1ccc(F)cc1F)N1CCCN(CCOc2ccccc2)CC1", "inhibition": "-1.95%"}, {"smiles": "COC(=O)c1c(NC(=O)CN2C(=O)NC(CCc3ccccc3)C2=O)sc2c1CCCCC2", "note": "(configuration not stated)", "inhibition": "-3.88%"}, {"smiles": "Cc1ccc(SC(=O)COc2ccc(C)c(C)c2)cc1", "inhibition": "4.05%"}, {"smiles": "CC(=O)c1cccc(-c2cnc3c(NC=O)cc(-c4ccc(N(C)C)cc4)cn23)c1", "inhibition": "50% (active)"}, {"smiles": "O=C(COC(=O)Cn1cnc2ccccc21)Nc1cccc2c1C(=O)c1ccccc1C2=O", "inhibition": "49.1% (active)"}, {"smiles": "O=C(NC(=O)c1ccccc1)Nc1ccccc1O", "inhibition": "31.8% (active)"}, {"smiles": "CS(=O)(=O)Nc1ccccc1N=C(c1ccccc1)c1ccccc1", "inhibition": "1.89%"}, {"smiles": "Cc1ccc(N=C2NC(=O)c3cccc([N+](=O)[O-])c32)cc1", "inhibition": "1.42%"}, {"smiles": "Cc1nc2nc(C)c(CCC(=O)N3CCN(c4ccccc4)CC3)c(C)n2n1", "inhibition": "0.72%"}, {"smiles": "CCOc1cc(/C=C2\\SC(N3CCCC(C)C3)=NC2=O)ccc1O", "note": "(configuration not stated)", "inhibition": "58.5% (active)"}, {"smiles": "Cc1ccccc1Nc1c(-c2ccccc2)nc2ncccn12", "inhibition": "14.2%"}, {"smiles": "CCN(CC(=O)Nc1cc(Cl)ccc1C)C(=O)CSCc1ccc(C)cc1", "inhibition": "1.09%"}, {"smiles": "Cn1c(-c2sc3cc(C(F)(F)F)cnc3c2-c2ccccc2)n[nH]c1=S", "inhibition": "31.9% (active)"}, {"smiles": "COc1ccc(S(=O)(=O)N2CCOC2CNC(=O)C(=O)NCc2ccc(F)cc2)cc1", "note": "(configuration not stated)", "inhibition": "0.939%"}, {"smiles": "O=C(CC1CCCCC1)NCc1ccc(F)cc1", "inhibition": "1.88%"}, {"smiles": "COc1ccccc1C1=CC(=O)C[C@H](c2ccc(F)cc2)C1", "inhibition": "3.3%"}, {"smiles": "O=C(CSc1nnc(-c2ccncc2)n1-c1ccc(Cl)cc1)Nc1ccc(C(=O)O)cc1", "inhibition": "0.469%"}, {"smiles": "CCOC(=O)N1CCN(CC(=O)c2ccc3c(c2)CCN3)CC1", "inhibition": "-2.56%"}, {"smiles": "COc1ccc(/C=C(\\NC(=O)c2ccc(OCC(C)C)cc2)C(=O)OCc2ccco2)cc1", "inhibition": "-2.88%"}, {"smiles": "CCNc1nc(N)nc(-c2cc(Cl)ccc2OC)n1", "inhibition": "0.684%"}, {"smiles": "N#Cc1ccc(C(c2ccc(C#N)cc2)n2cncn2)cc1", "inhibition": "-1.95%"}, {"smiles": "CCC1OC(c2ccc([N+](=O)[O-])cc2)=Nc2ccccc21", "note": "(configuration not stated)", "inhibition": "-7.92%"}, {"smiles": "COc1ccc(CCNS(=O)(=O)c2cc3c(cc2C)NC(=O)CO3)cc1OC", "inhibition": "2.06%"}, {"smiles": "Cc1cccc(-c2nnc(SCC(=O)O)n2Cc2ccccc2)c1", "inhibition": "0.0319%"}, {"smiles": "O=C(NCc1cccnc1)c1ccccc1NC(=O)c1c(F)cccc1F", "inhibition": "3.29%"}, {"smiles": "C[C@H](C(=O)CC(=O)OC(C)(C)C)[C@H](O)c1ccc(C(F)(F)F)cc1", "inhibition": "0.388%"}, {"smiles": "Fc1cccc(Cc2c(-c3cccc(Cl)c3)nc3ccc(Br)cn23)c1", "inhibition": "45.8% (active)"}, {"smiles": "CC(C)NC(=O)C1(C)CCCCCN1C(=O)c1ccc(-c2ccccc2)cc1", "note": "(configuration not stated)", "inhibition": "0.518%"}, {"smiles": "O=C(CCN1C(=O)c2ccccc2C1=O)NNC(=O)c1ccc(Cl)cc1Cl", "inhibition": "1.7%"}, {"smiles": "Cc1ccc(Nc2nc(N)nc(CSc3nnc(C)s3)n2)cc1", "inhibition": "3.47%"}, {"smiles": "COc1ccc(N2CCN(C(=O)c3ccc(N4CCCCS4(=O)=O)cc3)CC2)cc1", "inhibition": "-2.08%"}, {"smiles": "Nn1c(SCC(=O)Nc2nccs2)nncc1=O", "inhibition": "2.89%"}, {"smiles": "Cc1ccc(NC(=O)Cn2c(=O)n(CCC(=O)NC3CCN(Cc4ccccc4)CC3)c(=O)c3ccccc32)cc1", "inhibition": "2.04%"}, {"smiles": "COc1ccc(Cl)cc1C=CC=NNC(=O)c1ccncc1", "inhibition": "2.79%"}, {"smiles": "CCCCn1c(-c2cccc(C)c2)nc2cc3[nH]c(=O)c(C(C)C)nc3cc21", "inhibition": "-46.9%"}]}]}
